In ChEMBL document CHEMBL2176935, “Discovery and lead optimization of a novel series of CC chemokine receptor 1 (CCR1)-selective piperidine antagonists via parallel synthesis” (J Med Chem, 2012):

molecular target: T1, C-C chemokine receptor type 1 (Homo sapiens, UniProt P32246); assay: Displacement of [125I]MIP-1alpha from CCR1 in human THP1 cells; type: cell-based, THP-1
T1 sequence (P32246 whole entry): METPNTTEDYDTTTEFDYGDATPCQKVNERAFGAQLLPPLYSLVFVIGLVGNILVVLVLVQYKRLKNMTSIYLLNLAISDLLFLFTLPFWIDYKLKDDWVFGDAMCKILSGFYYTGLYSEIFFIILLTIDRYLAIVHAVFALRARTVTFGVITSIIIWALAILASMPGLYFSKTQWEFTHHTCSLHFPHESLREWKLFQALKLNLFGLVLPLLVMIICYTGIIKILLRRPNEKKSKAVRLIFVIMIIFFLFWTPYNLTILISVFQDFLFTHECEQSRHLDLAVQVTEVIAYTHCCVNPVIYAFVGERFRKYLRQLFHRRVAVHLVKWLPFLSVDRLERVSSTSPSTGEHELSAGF
Procedure, shortened: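 THP-1 cells, 1 × 105, mixed with WGA PS SPA beads in RPMI 1640 (no phenol red) with 50 mM HEPES, 5 mM MgCl2, 1 mM CaCl2, 0.1% BSA. Compound in 3-fold dilutions, 8 μM to 140 pM final. [125I]-MIP-1α at 0.1 nM final. Incubated 12 h at room temperature, imaged by LEADseeker. Duplicates; IC50 from four-parameter logistic fit after nonspecific correction.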

| IC50 | Compound |
| --- | --- |
| 370 nM | C/C=C(/NC(=O)c1ccccc1)C(=O)N1CCC(O)(c2ccc(Cl)cc2)CC1 |
| 118 nM | CC(C)[C@@H](NC(=O)c1ccc(F)cc1)C(=O)N1CCC(c2ccc(Cl)cc2)CC1 |
| 185 nM | CC(C)C(NC(=O)c1ccccc1)C(=O)N1CC=C(c2ccc(Cl)cc2)CC1 (stereo not given) |
| 85 nM | CC[C@@H](NC(=O)CCc1ccccc1)C(=O)N1CCC(c2ccc(Cl)cc2)CC1 |
| 303 nM | CC(C)C(NS(=O)(=O)Cc1ccccc1)C(=O)N1CCC(c2ccc(Cl)cc2)CC1 (stereo not given) |
| 130 nM | CC(C)CC(NC(=O)c1ccccc1)C(=O)N1CCC(c2ccc(Cl)cc2)CC1 (stereo not given) |
| 115 nM | CC(C)[C@@H](NC(=O)Cc1ccc(Cl)cc1)C(=O)N1CCC(c2ccc(Cl)cc2)CC1 |
| 66 nM | CC[C@@H](C)[C@@H](NC(=O)CCc1ccccc1)C(=O)N1CCC(c2ccc(Cl)cc2)CC1 |
| 30 nM | CC(C)[C@@H](NC(=O)Cc1ccccc1)C(=O)N1CCC(c2ccc(Cl)cc2)CC1 |
| 121 nM | O=C(N[C@@H](C(=O)N1CCC(c2ccc(Cl)cc2)CC1)C1CCCCC1)c1ccccc1 |
| 388 nM | CC(C)C(=O)NC(C(=O)N1CCC(c2ccc(Cl)cc2)CC1)C(C)C (stereo not given) |
| 55 nM | CC(C)C(NC(=O)c1ccccc1)C(=O)N1CCC(c2ccc(Cl)cc2)CC1 (stereo not given) |
| 525 nM | CC(C)C(NC(=O)c1ccccc1)C(=O)N1CCN(c2ccc(Cl)cc2)CC1 (stereo not given) |
| 152 nM | CCCC(NC(=O)c1ccccc1C)C(=O)N1CCC(c2ccc(Cl)cc2)CC1 (racemic) |
| 32 nM | Cc1ccccc1C(=O)N[C@@H](C(=O)N1CCC(c2ccc(Cl)cc2)CC1)C(C)C |
| 105 nM | Cc1ccc(CCC(=O)N[C@@H](C(=O)N2CCC(c3ccc(Cl)cc3)CC2)C(C)C)cc1 |
| 140 nM | Cc1ccc(CC(=O)N[C@@H](C(=O)N2CCC(c3ccc(Cl)cc3)CC2)C(C)C)cc1 |
| 70 nM | CC(C)[C@@H](NC(=O)CCc1ccc(F)cc1)C(=O)N1CCC(c2ccc(Cl)cc2)CC1 |
| 20 nM | CC(C)[C@@H](NC(=O)CC1CCCC1)C(=O)N1CCC(c2ccc(Cl)cc2)CC1 |
| 34 nM | CC[C@@H](C)[C@@H](NC(=O)CC(C)C)C(=O)N1CCC(c2ccc(Cl)cc2)CC1 |
| 180 nM | CC(C)[C@@H](NC(=O)NCc1ccccc1)C(=O)N1CCC(c2ccc(Cl)cc2)CC1 |
| 100 nM | Cc1cccc(C(=O)N[C@@H](C(=O)N2CCC(c3ccc(Cl)cc3)CC2)C(C)C)c1C |
| 262 nM | Cc1ccccc1C(=O)NC(C(=O)N1CCC(c2ccc(Cl)cc2)CC1)C(C)(C)C (stereo not given) |

| IC50 | Compound |
| --- | --- |
| 543 nM | CC(C)[C@@H](NC(=O)NCCc1ccccc1)C(=O)N1CCC(c2ccc(Cl)cc2)CC1 |
| 58 nM | CC(C)[C@@H](NC(=O)c1cc2ccccc2s1)C(=O)N1CCC(c2ccc(Cl)cc2)CC1 |
| 36 nM | Cc1ccccc1C(=O)NC(C(=O)N1CCC(c2ccc(Cl)cc2)CC1)C(C)C (stereo not given) |
| 40 nM | CC(C)[C@@H](NC(=O)CCc1ccccc1)C(=O)N1CCC(c2ccc(Cl)cc2)CC1 |
| 19 nM | Cc1ccccc1CCC(=O)N[C@@H](C(=O)N1CCC(c2ccc(Cl)cc2)CC1)C(C)C |
| 88 nM | Cc1ccccc1C(=O)NC(CC(C)C)C(=O)N1CCC(c2ccc(Cl)cc2)CC1 (stereo not given) |
| 95 nM | CC(C)[C@@H](NC(=O)CCCc1ccccc1)C(=O)N1CCC(c2ccc(Cl)cc2)CC1 |
| 38 nM | CC[C@@H](C)[C@@H](NC(=O)Cc1ccccc1)C(=O)N1CCC(c2ccc(Cl)cc2)CC1 |
| 80 nM | CC(C)C(NC(=O)c1ccc2ccccc2c1)C(=O)N1CCC(c2ccc(Cl)cc2)CC1 (stereo not given) |
| 521 nM | CCCC(NC(=O)c1ccccc1)C(=O)N1CCC(O)(c2ccc(Cl)cc2)CC1 (stereo not given) |
| 46 nM | CC(C)[C@@H](NC(=O)CC1CC1)C(=O)N1CCC(c2ccc(Cl)cc2)CC1 |
| 539 nM | CSCCC(NC(=O)c1ccccc1)C(=O)N1CCC(O)(c2ccc(Cl)cc2)CC1 (stereo not given) |
| 120 nM | CCCC(NC(=O)c1ccccc1)C(=O)N1CCC(c2ccc(Cl)cc2)CC1 (racemic) |
| 121 nM | CC[C@@H](NC(=O)c1ccccc1)C(=O)N1CCC(c2ccc(Cl)cc2)CC1 |
| 50 nM | CC[C@@H](NC(=O)Cc1ccccc1)C(=O)N1CCC(c2ccc(Cl)cc2)CC1 |
| 26 nM | CC(C)CCC(=O)N[C@@H](C(=O)N1CCC(c2ccc(Cl)cc2)CC1)C(C)C |
| 8 nM | CC(C)[C@@H](NC(=O)CC1CCCCC1)C(=O)N1CCC(c2ccc(Cl)cc2)CC1 |
| 854 nM | CC(C)C(NC(=O)OCc1ccccc1)C(=O)N1CCC(O)(c2ccc(Cl)cc2)CC1 (stereo not given) |
| 375 nM | CC(C)C(NC(=O)c1ccccc1)C(=O)N1CCN(c2ccc(Cl)c(Cl)c2)CC1 (stereo not given) |
| 616 nM | CC(C)[C@@H](NC(=O)Nc1ccccc1)C(=O)N1CCC(c2ccc(Cl)cc2)CC1 |
| 423 nM | CC(C)C(NC(=O)c1ccccc1)C(=O)N1CCC(c2ccc(F)cc2)CC1 (stereo not given) |
| 259 nM | CC(C)(C)C(NC(=O)c1ccccc1)C(=O)N1CCC(c2ccc(Cl)cc2)CC1 (stereo not given) |
| 35 nM | CC(C)C(NC(=O)CCc1ccccc1)C(=O)N1CCC(c2ccc(Cl)cc2)CC1 (stereo not given) |

| IC50 | Compound |
| --- | --- |
| 70 nM | CC(C)[C@@H](NC(=O)C1CCCC1)C(=O)N1CCC(c2ccc(Cl)cc2)CC1 |
| 18 nM | CC(C)[C@@H](NC(=O)c1nc2ccccc2s1)C(=O)N1CCC(c2ccc(Cl)cc2)CC1 |
| 24 nM | CC(C)[C@@H](NC(=O)c1cccc(F)c1)C(=O)N1CCC(c2ccc(Cl)cc2)CC1 |
| 44 nM | CC(C)[C@@H](NC(=O)Cc1cccc(F)c1)C(=O)N1CCC(c2ccc(Cl)cc2)CC1 |
| 180 nM | CC(C)C(NC(=O)c1ccccc1)C(=O)N1CCC(O)(c2ccc(Cl)cc2)CC1 (stereo not given) |
| 2830 nM | CC(O)C(NC(=O)c1ccccc1)C(=O)N1CCC(O)(c2ccc(Cl)cc2)CC1 (stereo not given) |
| 14900 nM | CC(C)[C@H](NC(=O)c1ccccc1)C(=O)N1CCC(c2ccc(Cl)cc2)CC1 |
| 13 nM | CC(C)[C@@H](NC(=O)Cc1ccccc1F)C(=O)N1CCC(c2ccc(Cl)cc2)CC1 |
| 152 nM | CC[C@@H](NC(=O)CC(C)C)C(=O)N1CCC(c2ccc(Cl)cc2)CC1 |
| 45 nM | CC[C@@H](C)[C@@H](NC(=O)c1ccccc1)C(=O)N1CCC(c2ccc(Cl)cc2)CC1 |
| 14 nM | CC(C)[C@@H](NC(=O)c1ccc(F)c(F)c1)C(=O)N1CCC(c2ccc(Cl)cc2)CC1 |
| 177 nM | Cc1cccc(C)c1C(=O)N[C@@H](C(=O)N1CCC(c2ccc(Cl)cc2)CC1)C(C)C |
| 25 nM | Cc1ccc(C(=O)N[C@@H](C(=O)N2CCC(c3ccc(Cl)cc3)CC2)C(C)C)cc1 |
| 191 nM | CCCC(NC(=O)c1ccc2ccccc2c1)C(=O)N1CCC(c2ccc(Cl)cc2)CC1 (racemic) |
| 45 nM | CC(C)[C@@H](NC(=O)Cc1cccc(Cl)c1)C(=O)N1CCC(c2ccc(Cl)cc2)CC1 |
| 933 nM | CC(C)C(NC(=O)c1ccccc1)C(=O)N1CCC(O)(c2ccc(F)cc2)CC1 (stereo not given) |
| 32 nM | CC(C)CC(=O)N[C@@H](C(=O)N1CCC(c2ccc(Cl)cc2)CC1)C(C)C |
| 18 nM | CC(C)[C@@H](NC(=O)CCc1ccccc1F)C(=O)N1CCC(c2ccc(Cl)cc2)CC1 |
| 324 nM | CC(C)CC(NC(=O)c1ccccc1)C(=O)N1CCC(O)(c2ccc(Cl)cc2)CC1 (stereo not given) |
| 1080 nM | CC(C)C(NC(=O)OCc1ccccc1)C(=O)N1CCC(c2ccc(Cl)cc2)CC1 (stereo not given) |
| 22 nM | Cc1cccc(CCC(=O)N[C@@H](C(=O)N2CCC(c3ccc(Cl)cc3)CC2)C(C)C)c1 |
| 172 nM | CC(C)C(NC(=O)c1ccccc1)C(=O)N1CCC(O)(c2ccc(Br)cc2)CC1 (stereo not given) |
| 40 nM | CC(C)C(NC(=O)Cc1ccccc1)C(=O)N1CCC(c2ccc(Cl)cc2)CC1 (stereo not given) |

| Compound | IC50 |
| --- | --- |
| CC(C)C(NC(=O)Oc1ccccc1)C(=O)N1CCC(c2ccc(Cl)cc2)CC1 (stereo not given) | 265 nM |
